# The list is not random: actives were taken first. Their share in the collection is about 11%.
# D1 mod: allosterically modulates the human D1 dopamine receptor. AID 641. 5.9% of 58,000 active. B-score at 10 µM. HEK293 D1, CRE-luciferase, dopamine EC30 potentiation; actives deviate in either direction. P21728;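 active = luminescence count or its row- and column-corrected plate score outside the 99.7% band of the plate's sample wells, on either side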
# S1P1 ag pot: agonists and agonism potentiators of human S1P1 receptor; P21453; S1P1 CRE-bla cells, forskolin, beta-lactamase FRET, potentiator mode; S1P1 agonist co-added at EC20, 2 nM; 100% = saturating reference agonist, 0% = basal; activation, % at 9.5 µM; 0.57% of 56,000 active; AID 449;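 active = activation above a cutoff set at the mean activation of all tested compounds plus 3 SD, cut at about 54% in these data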;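 note: forskolin at 4 µM as EC80 and the EC20 agonist is SEW2871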
# Target sequence (P21453 whole entry, looked up): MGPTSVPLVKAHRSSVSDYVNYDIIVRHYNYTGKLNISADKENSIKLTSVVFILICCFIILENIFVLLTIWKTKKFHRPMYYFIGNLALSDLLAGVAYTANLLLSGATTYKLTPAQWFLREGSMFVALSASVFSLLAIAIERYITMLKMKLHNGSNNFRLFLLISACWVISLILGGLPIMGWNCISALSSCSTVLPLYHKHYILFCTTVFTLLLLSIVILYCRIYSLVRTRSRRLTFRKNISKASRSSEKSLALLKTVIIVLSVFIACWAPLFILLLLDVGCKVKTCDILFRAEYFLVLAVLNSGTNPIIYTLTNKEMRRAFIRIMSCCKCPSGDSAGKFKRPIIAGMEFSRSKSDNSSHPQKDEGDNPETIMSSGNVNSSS
# S1P3 agonist: agonists of human S1P3 receptor; Q99500; S1P3 NFAT-BLA reporter cells, agonism, FRET ratio; relative to 1 µM S1P, basal subtracted; activation, % at 4.5 µM; 0.1% of 60,000 active; AID 373;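 active = activation above the screen-wide mean plus 3 SD, cut at about 4.5% in these data, passing the limit was not always enough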
#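 Measure – % activation relative to 1 µM S1P (100%), per plate · System – stable CHO line with human S1P3, Gα16, NFAT-BLA reporter · Timing – cells plated overnight, compound 4 h 37 °C, substrate 2 h RT · Technique – fluorescent BLA substrate, ex 405 nm, em 460/535 nm ratio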
# M1 ag: agonists of M1 muscarinic receptor | CHO-M1 cells, Fluo-4 calcium fluorescence, agonist mode; stronger effect = higher value | B-score at 10 µM | 3% of 64,000 active;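 active = fluorescence rise, raw or as B-score row- and column-corrected plate score, outside the 99.7% band of its plate's samples, either direction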
# M1 antag: antagonists of rat M1 muscarinic receptor; P08482; CHO-M1 cells, Fluo-4 calcium, ACh EC80 antagonist mode; stronger effect = lower value; B-score at 10 µM; 3.4% of 64,000 active; AID 628;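 active = calcium fluorescence response, raw or row-and-column corrected B-score, differing from the plate sample mean either way at a set confidence level, mostly lower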
# D1 mod confirm: confirmation of human D1 dopamine receptor allosteric modulators | shares compounds with D1 mod | HEK293 D1 CRE-luciferase, dopamine EC30 potentiation; stronger effect = higher value | luminescence at 10 µM | 88% of 2,200 active | AID 642;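 active = luminescence in either of two replicates above the same-plate mean plus 3 SD of the low-dose dopamine control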
# D1 ag no DA: activates D1 CRE-luciferase signal without dopamine present; shares compounds with D1 mod; HEK293 D1 CRE-luciferase, luminescence, no dopamine; stronger effect = higher value; luminescence at 10 µM; 0.8% of 1,900 active; AID 646; in the data active = luminescence above about 3900
# Isoprot counter: counter-screen for D1 modulators: isoproterenol response in HEK293 cells | shares compounds with D1 mod | HEK293 D1 CRE-luciferase, isoproterenol EC30 counter-screen | calls only at 10 µM | 63% of 2,200 active | AID 647;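 active = luminescence in either replicate above plate mean of wells with a partly effective reference agonist dose plus 3 SD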;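 note: isoproterenol raises cAMP through native beta-adrenoceptor Gs so signal bypasses D1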
# A number is an active result; . = inactive; / = no result given; + = active, no number.
SMILES,D1 mod,S1P1 ag pot,S1P3 agonist,M1 ag,M1 antag,D1 mod confirm,D1 ag no DA,Isoprot counter
COc1ccc(NC(=O)CN2CCN(CC(=O)Nc3ccccc3Cl)CC2)cc1Cl,.,.,.,.,.,/,/,/
CC(=O)Nc1ccc(C(=O)CSc2nnc3scc(-c4ccccc4)n23)cc1,.,.,.,.,.,/,/,/
O=C(CCN1CCc2ccccc21)c1ccc2c(c1)OCCO2,/,.,.,.,.,/,/,/
CCN(CC)C(=O)c1sc(NC(=O)Cc2cccs2)c(C#N)c1C,6.9,.,.,.,.,11496,.,.
COC(=O)c1c(NC(=O)Cc2cccs2)sc(C(=O)N2CCCCC2)c1C,7.3,.,.,.,.,25076,.,+
Nc1nc2n(n1)C(c1cccc(Br)c1)CC(c1ccc(F)cc1)N2 (stereo not given),14,.,.,.,.,13072,.,+
COC(=O)c1c(NC(=O)c2ccco2)sc(C(=O)N2CCCC2)c1C,6.9,.,.,/,/,12140,/,+
c1cc2c(cc1C1=Nn3c(nnc3C3CCCCC3)SC1)OCO2,28.2,.,.,.,.,25488,.,+
CCn1cc(Br)c(C(=O)N(C)Cc2ccccc2)n1,.,.,.,.,.,/,/,/
Cc1nn(-c2nc3ccccc3s2)c(C)c1Oc1ccccc1O,.,.,.,.,.,/,/,/
C=CCN(CC=C)C(=O)C1CCC(C(=O)N(CC=C)CC=C)CC1 (stereo not given),.,.,.,.,.,/,/,/
O=C1CCCC(O)=C1C(C#Cc1ccccc1)C1=C(O)CCCC1=O,3.64,.,.,/,/,.,.,.
COc1cc(OC)c2c(C)c(Cl)c(=O)oc2c1,.,.,.,.,.,/,/,/
Cn1c(C(=O)N2CCc3ccccc3C2)cc2c(=O)n3ccccc3nc21,.,.,.,.,.,/,/,/
Cc1nn(Cc2ccc(Cl)cc2)c(C)c1NC(=O)C1CC=CCC1C(=O)O (stereo not given),.,.,.,.,.,/,/,/
O=C(CCN1CCc2ccccc2C1)Nc1ccccc1,.,.,.,/,/,/,/,/
CCSc1nnc2c(n1)OC(c1ccc(C(=O)O)cc1)N(C(C)=O)c1ccccc1-2 (stereo not given),.,.,.,.,.,/,/,/
N#Cc1c(N)oc(-c2ccc3c(c2)OCO3)c1-c1ccc2c(c1)OCO2,4.5,/,/,.,.,26576,.,+
Cn1c(SCC(=O)N2CCCCCC2)nc2c([nH]c3ccccc32)c1=O,.,/,/,.,.,/,/,/
CCCn1c(CNS(=O)(=O)c2ccc(C)cc2)nc2ccccc21,.,.,.,.,.,/,/,/
c1ccc2c(c1)[nH]c1c(N3CCOCC3)ncnc12,.,.,.,.,.,/,/,/
COc1ccc(CN2C(=O)c3cccnc3C2Nc2cc(Cl)c(OC)cc2OC)cc1 (stereo not given),6.54,.,.,.,.,10420,/,+
Cc1ccccc1S(=O)(=O)Cc1ccc(C(=O)NCc2cccnc2)o1,.,.,.,.,.,/,/,/
CCOc1ccc(-c2nn[nH]n2)cc1,.,.,.,.,.,/,/,/
N#Cc1c(-c2ccccc2)cc(-c2ccco2)c(C#N)c1N,2.9,/,/,.,.,6724,/,.
C=CCNc1nc2c3ccccc3n(C(C)=O)c2s1,6.25,.,.,.,.,7816,.,+
Cc1cc(NS(=O)(=O)c2ccc(NC(=O)COc3ccccc3C(C)C)cc2)no1,4.1,.,.,.,.,6636,.,.
NC(=O)c1cc(Br)cc2c3c([nH]c12)CCCC3,3.89,.,.,.,.,11200,.,+

# High-throughput results: PubChem BioAssay, several laboratories
